SMILES strings stand for the structures. The whole screen tested about 310,000 compounds, of which about 1,100 (0.35%) were called active.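 How the source made its calls: active means fluorescence ratio B-score, a plate-corrected score, at least three library SD, with initial intensity B-score within 5 SD; inactive means the rest.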 Shown is part of a subset that was picked to be rich in actives.

Sequence of Potassium voltage-gated channel subfamily KQT member 1 (Homo sapiens) (P51787 whole entry, looked up): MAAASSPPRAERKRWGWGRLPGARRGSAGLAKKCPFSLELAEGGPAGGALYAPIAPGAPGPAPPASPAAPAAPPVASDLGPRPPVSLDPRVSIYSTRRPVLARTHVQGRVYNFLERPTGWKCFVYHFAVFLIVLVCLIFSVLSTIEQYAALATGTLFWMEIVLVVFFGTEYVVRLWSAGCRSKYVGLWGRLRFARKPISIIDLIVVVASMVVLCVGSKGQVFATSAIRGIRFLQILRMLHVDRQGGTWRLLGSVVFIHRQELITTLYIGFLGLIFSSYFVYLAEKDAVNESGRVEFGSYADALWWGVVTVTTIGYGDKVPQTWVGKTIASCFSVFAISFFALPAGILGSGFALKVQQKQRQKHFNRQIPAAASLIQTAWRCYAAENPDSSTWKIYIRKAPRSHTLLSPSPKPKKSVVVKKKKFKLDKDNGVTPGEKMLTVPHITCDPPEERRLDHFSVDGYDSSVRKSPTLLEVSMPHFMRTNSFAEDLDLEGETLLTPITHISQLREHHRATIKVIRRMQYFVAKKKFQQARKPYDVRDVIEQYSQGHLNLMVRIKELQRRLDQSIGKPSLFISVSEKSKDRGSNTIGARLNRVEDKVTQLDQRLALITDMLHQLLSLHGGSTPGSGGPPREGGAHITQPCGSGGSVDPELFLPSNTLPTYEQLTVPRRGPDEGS

The experiment concerns the target Potassium voltage-gated channel subfamily KQT member 1 (Homo sapiens) (UniProt P51787). As to the kind of experiment: potentiators or activators of KCNQ1 channel, primary screen, cell-based, thallium flux, high-throughput (AID 2648). As to conditions: CHO-K1 KCNQ1, thallium flux FluxOR fluorescence, at 10 µM; stronger effect = higher value. An outline of the steps: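 Assay system: stable KCNQ1 CHO-K1 line; medium: assay buffer, equal DMSO in all wells; timing: 90 min dye loading and 20 min compound exposure, both at room temperature; technique: kinetic FluxOR thallium fluorescence, 10-s 1-Hz baseline, 110-s post-stimulus read; read-out basis: B score of baseline-normalized fluorescence ratio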
`COc1cc(-n2c(=S)[nH]c3ccc(C)cc3c2=O)c(Cl)cc1Cl`: the B-score is 8 (active). In the case of `CCN(CC)C(=O)c1ccc(NC(=O)c2sccc2-c2ccccc2)cc1`, the B-score result is “inactive”. On to `Cc1ccc2c(c1)C1CN(C)CCC1N2C(=O)Cn1nnc(-c2ccccc2F)n1` (stereo not given), for which the B-score entry is “inactive”. Regarding `C/C=C/CC1(CC)C(=O)NC(=S)NC1=O`, the B-score entry is “inactive”. For `CC(Cc1ccccc1)NC=O` (stereo not given), the B-score entry was “inactive”.

For the origin of these results see PubChem BioAssay AID2648 (Johns Hopkins Ion Channel Center, 2010).
